Here are results for 40 compounds from ChEMBL document CHEMBL3091336, “Analogs of the Allosteric Heat Shock Protein 70 (Hsp70) Inhibitor, MKT-077, as Anti-Cancer Agents” (ACS Med Chem Lett, 2013).

pEC50, pKd: −log10 of the molar value.

For orientation: pEC50 means −log10 of the EC50, conventionally taken in molar units. A word on the pKd: it is −log10 of the Kd, conventionally taken in molar units. The half-life is how long it takes for the measured level to halve. A high value points to slow decline.

The nature of data set [1]: Half life in mouse liver microsomes at 1 uM incubated for 15 mins prior to beta-NADPH addition by LC-MS/MS analysis. The format is ADME, Microsome. Particulars: for t1/2: microsomes, 0.25 h, 1 µM; for half-life at 1 µM: liver microsomes. Put shortly:
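Compounds at 1 μM incubated with mouse liver microsomes. Degradation followed by LC–MS and reported as half-life.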
(Liver microsomes are a subcellular fraction often used to study metabolism.)

The next data set has as its system MEF. The data set can be described thus: Cytotoxicity against C57BL/6 mouse MEF assessed as growth inhibition after 72 hrs by MTT assay. Format: cell-based. As to conditions: C57BL/6, MEF. Put shortly:
(§1)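 Antiproliferative activity measured by MTT assay. EC50 is the average of triplicate experiments, with error as SEM.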
In general terms: Tetrazolium assays rely on reduction of a dye to a coloured formazan, in cell work by metabolically active cells.

The subject of the next data set is MDA-MB-231. The data set can be described thus: Cytotoxicity against human MDA-MB-231 cells assessed as growth inhibition after 72 hrs by MTT assay. Particulars: MDA-MB-231, 72 h. The format is functional, cell-based. Put shortly:
as §1

The subject of the next data set is MCF7. The data set can be described thus: Cytotoxicity against human MCF7 cells assessed as growth inhibition after 72 hrs by MTT assay. The format is functional, cell-based. As to conditions: MCF7, 72 h. In a few lines:
as §1

In data set [2] the target is Heat shock cognate 71 kDa protein (Homo sapiens, UniProt P11142). The data set can be described thus: Binding affinity to human HSC70 after 3 hrs by ELISA.
Chain of Heat shock cognate 71 kDa protein (P11142 whole entry): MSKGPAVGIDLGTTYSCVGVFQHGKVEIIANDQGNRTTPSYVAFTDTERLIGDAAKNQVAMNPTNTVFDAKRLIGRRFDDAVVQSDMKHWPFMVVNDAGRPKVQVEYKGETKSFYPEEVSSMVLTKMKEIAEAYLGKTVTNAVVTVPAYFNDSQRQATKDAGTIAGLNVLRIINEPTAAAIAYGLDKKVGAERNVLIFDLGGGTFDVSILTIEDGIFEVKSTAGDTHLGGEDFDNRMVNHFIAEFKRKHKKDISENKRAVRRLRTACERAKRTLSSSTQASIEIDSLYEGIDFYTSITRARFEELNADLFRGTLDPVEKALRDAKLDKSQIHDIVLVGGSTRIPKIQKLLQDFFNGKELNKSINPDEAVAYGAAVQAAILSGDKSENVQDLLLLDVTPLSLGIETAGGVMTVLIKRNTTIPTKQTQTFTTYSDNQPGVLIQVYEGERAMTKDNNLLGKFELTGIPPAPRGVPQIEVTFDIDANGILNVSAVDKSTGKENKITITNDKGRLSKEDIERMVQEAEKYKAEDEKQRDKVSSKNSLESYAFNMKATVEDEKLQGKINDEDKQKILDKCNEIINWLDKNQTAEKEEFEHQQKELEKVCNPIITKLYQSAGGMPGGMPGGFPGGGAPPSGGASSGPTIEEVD

`CCn1c(=O)/c(=C2\Sc3ccc(F)cc3N2C)s/c1=C\c1cccc[n+]1C.[Cl-]` came in with a t1/2 in data set [1] of 23 min. For the same compound, the values for the pEC50 in the data set on MEF, with MDA-MB-231 and in the data set with MCF7 were under 4.30, 5.11 and 4.74, respectively.
Taken in the same sequence, the figures for `CCn1c(=O)/c(=C2\Sc3c(F)cccc3N2C)s/c1=C\c1cccc[n+]1C.[Cl-]` were 16 min, under 4.30, 5.21 and 5.07.
For the compound `CCn1c(=O)/c(=C2\Sc3c(Cl)cccc3N2C)s/c1=C\c1cccc[n+]1C.[Cl-]`, the t1/2 entry in data set [1] is “ND(Insoluble)”. Further, the negative logarithm of the EC50 (pEC50) is under 4.30 in the data set with MEF, 5.39 in the data set on MDA-MB-231 and 5.28 in the data set on MCF7.
Take `CCn1c(=O)/c(=C2\Sc3ccccc3N2C)s/c1=C\c1nccc[n+]1C.[Cl-]`: the t1/2 result in data set [1] was “ND(Insoluble)”. For the same compound, the pEC50 with MEF is under 4.30; with MDA-MB-231, 5.24; in the data set on MCF7 it was 5.04.
In data set [2], `CCn1c(=O)/c(=C2\Sc3ccc(F)cc3N2C)s/c1=C\c1cccc[n+]1CCCCCCNC(=O)CCCC[C@@H]1SC[C@@H]2NC(=O)N[C@@H]21` showed a pKd of 5.64.
Consider `CCn1c(=O)/c(=C2\Sc3cccc(Cl)c3N2C)s/c1=C\c1cccc[n+]1C.[Cl-]`, for which the t1/2 entry in data set [1] is reported as “ND(Insoluble)”. The pEC50 in the data set with MEF is under 4.30; in the data set with MDA-MB-231, 5.36; in the data set on MCF7, 5.11.
On to `CCn1c(=O)/c(=C2\Sc3cc(F)ccc3N2C)s/c1=C\c1cccc[n+]1CC.[Cl-]`, for which, in data set [1], the t1/2 result is reported as “ND(Insoluble)”. For the same compound, the pEC50 with MEF is under 4.52; with MDA-MB-231, 5.08; in the data set on MCF7, 6.05.
With `CCn1c(=O)/c(=C2\Sc3ccc(Cl)cc3N2C)s/c1=C\c1cccc[n+]1CCCCCCNC(=O)CCCC[C@@H]1SC[C@@H]2NC(=O)N[C@@H]21`, the pKd in data set [2] is 5.40.
Same read-out and setting: then `CCn1c(=O)/c(=C2\Sc3cc(F)ccc3N2C)s/c1=C\c1cccc[n+]1CCCCCCNC(=O)CCCC[C@@H]1SC[C@@H]2NC(=O)N[C@@H]21`, with 5.82.
In data set [1], `CCn1c(=O)/c(=C2\Sc3cccc(Cl)c3N2C)s/c1=C\c1scc[n+]1Cc1ccccc1.[Cl-]` yielded a half-life at 1 µM of 8.8 min. For the same compound, the values for the pEC50 with MEF, with MDA-MB-231 and in the data set with MCF7 were 5.15, 6.40 and 6.10, respectively.
In turn, `CCn1c(=O)/c(=C2\Sc3ccccc3N2C)s/c1=C\c1cccc[n+]1C.[Cl-]` displayed a half-life at 1 µM in data set [1] of under 5 min. In addition, the negative-log EC50 (pEC50) was under 4.30 in the data set with MEF, 5.70 in the data set on MDA-MB-231 and 5.28 in the data set on MCF7.
With `C=CCn1c(=O)/c(=C2\Sc3ccccc3N2C)s/c1=C\c1cccc[n+]1C.[Cl-]`, the t1/2 entry in data set [1] is reported as “ND(Insoluble)”. Further, the pEC50 in the data set on MEF was under 4.30; in the data set with MDA-MB-231, 5.44; in the data set with MCF7, 5.08.
In data set [2], `CCn1c(=O)/c(=C2\Sc3cc(Cl)ccc3N2C)s/c1=C\c1cccc[n+]1CCCCCCNC(=O)CCCC[C@@H]1SC[C@@H]2NC(=O)N[C@@H]21` gave a pKd of 5.77.
Consider `CCn1c(=O)/c(=C2\Sc3cc(F)ccc3N2C)s/c1=C\c1cccc[n+]1C.[Cl-]`, for which, in data set [1], the t1/2 was 7.7 min. Moreover, the pEC50 in the data set on MEF was under 4.30; with MDA-MB-231, 5.25; in the data set with MCF7, 5.21.
Taken in the same sequence, the figures for `CCn1c(=O)/c(=C2\Sc3ccc(F)cc3N2C)s/c1=C\c1cccc[n+]1CC.[Cl-]` were “ND(Insoluble)”, under 4.52, 4.89 and 5.62.
For the compound `CCn1c(=O)/c(=C2\Sc3ccccc3N2C)s/c1=C\c1scc[n+]1CC.[Cl-]`, the t1/2 entry in data set [1] is “ND(Insoluble)”. Also, the pEC50 is under 4.52 in the data set on MEF, 5.66 in the data set with MDA-MB-231 and 6.10 with MCF7.
As to `CCn1c(=O)/c(=C2\Sc3ccc(Cl)cc3N2C)s/c1=C\c1scc[n+]1Cc1ccccc1.[Cl-]`, in data set [1], the t1/2 entry is given as “ND(Insoluble)”. Also, the pEC50 in the data set with MEF was under 4.52; in the data set on MDA-MB-231, 6.22; in the data set with MCF7, 6.10.
In the case of `CCn1c(=O)/c(=C2\Sc3cc(Cl)ccc3N2C)s/c1=C\c1cccc[n+]1C.[Cl-]`, the half-life at 1 µM in data set [1] turned out to be 8.2 min. The pEC50 is under 4.30 in the data set with MEF, 5.08 in the data set on MDA-MB-231 and 5.02 in the data set with MCF7.
On to `CCn1c(=O)/c(=C2\Sc3ccccc3N2C)s/c1=C\c1cc[n+](C)cc1.[Cl-]`, for which the t1/2 result in data set [1] was “ND(Insoluble)”. Besides, the pEC50 is under 4.30 in the data set with MEF, 5.77 in the data set with MDA-MB-231 and 4.72 with MCF7.
Taken in the same sequence, the figures for `CCn1c(=O)/c(=C2\Sc3ccc(OC)cc3N2C)s/c1=C\c1cccc[n+]1C.[Cl-]` were “ND(Insoluble)”, under 4.30, 5.55 and 4.85.
Taken in the same sequence, the figures for `CCn1c(=O)/c(=C2\Sc3c(Cl)cccc3N2C)s/c1=C\c1scc[n+]1Cc1ccccc1.[Cl-]` were “ND(Insoluble)”, under 4.52, 6.30 and 6.00.
Take `CCn1c(=O)/c(=C2\Sc3c(F)cccc3N2C)s/c1=C\c1cccc[n+]1CC.[Cl-]`: in data set [1], the t1/2 result is given as “ND(Insoluble)”. Also, the values for the pEC50 with MEF, with MDA-MB-231 and in the data set on MCF7 were 4.57, 5.55 and 6.10, respectively.
In data set [2], `CCn1c(=O)/c(=C2\Sc3cc(OC)ccc3N2C)s/c1=C\c1cccc[n+]1CCCCCCNC(=O)CCCC[C@@H]1SC[C@@H]2NC(=O)N[C@@H]21` showed a pKd of 5.27.
Take `CCn1c(=O)/c(=C2\Sc3ccccc3N2C)s/c1=C\c1scc[n+]1C.[Cl-]`: the t1/2 result in data set [1] is on record as “ND(Insoluble)”. Also, the figures for the pEC50 in the data set with MEF, in the data set on MDA-MB-231 and with MCF7 were under 4.30, 5.29 and 6.15, respectively.
Regarding `CCn1c(=O)/c(=C2\Sc3ccccc3N2C)s/c1=C\c1cccc[n+]1Cc1ccccc1.[Cl-]`, the t1/2 entry in data set [1] is listed as “ND(Insoluble)”. For the same compound, the pEC50 was under 4.30 in the data set on MEF, 6.00 in the data set with MDA-MB-231 and 5.82 with MCF7.
For the compound `CCn1c(=O)/c(=C2\Sc3ccc(Cl)cc3N2C)s/c1=C\c1cccc[n+]1C.[Cl-]`, the t1/2 entry in data set [1] is “ND(Insoluble)”. Also, the negative-log EC50 (pEC50) in the data set with MEF was under 4.30; in the data set with MDA-MB-231, 5.34; in the data set on MCF7, 4.55.
Turning to `CCn1c(=O)/c(=C2\Sc3cc(C(F)(F)F)ccc3N2C)s/c1=C\c1cccc[n+]1CCCCCCNC(=O)CCCC[C@@H]1SC[C@@H]2NC(=O)N[C@@H]21`, the negative logarithm of the Kd (pKd) in data set [2] was 6.00.
`CN1/C(=c2\s/c(=C\c3cccc[n+]3C)n(Cc3ccccc3)c2=O)Sc2ccccc21.[Cl-]`: in data set [1], the t1/2 entry was “ND(Insoluble)”. Moreover, the pEC50 in the data set with MEF is under 4.30; in the data set on MDA-MB-231 it was 5.74; with MCF7 it was 5.54.
On to `CCn1c(=O)/c(=C2\Sc3cc(C(F)(F)F)ccc3N2C)s/c1=C\c1cccc[n+]1C.[Cl-]`, for which the t1/2 result in data set [1] was “ND(Insoluble)”. The values for the pEC50 in the data set with MEF, in the data set with MDA-MB-231 and in the data set on MCF7 were under 4.30, 4.72 and under 4.52, respectively.
On the same counts, the results for `CCC[n+]1ccccc1/C=c1\s/c(=C2/Sc3ccccc3N2C)c(=O)n1CC.[Cl-]` are “ND(Insoluble)”, under 4.30, 5.80 and 5.55.
Taken in the same sequence, the figures for `CCn1c(=O)/c(=C2\Sc3ccccc3N2C)s/c1=C\c1scc[n+]1Cc1ccccc1.[Cl-]` were “ND(Insoluble)”, 5.17, 6.30 and 6.22.
On the same counts, the results for `CCn1c(=O)/c(=C2\Sc3cccc(F)c3N2C)s/c1=C\c1cccc[n+]1C.[Cl-]` are 15 min, under 4.30, 5.40 and 5.66.
In data set [1], `CCn1c(=O)/c(=C2\Sc3cc(OC)ccc3N2C)s/c1=C\c1cccc[n+]1C.[Cl-]` returned a half-life at 1 µM of 10 min. For the same compound, the pEC50 is under 4.30 in the data set on MEF, 5.40 in the data set on MDA-MB-231 and 4.96 in the data set with MCF7.
Consider `CCn1c(=O)/c(=C2\Sc3c(F)cccc3N2C)s/c1=C\c1cccc[n+]1CCCCCCNC(=O)CCCC[C@@H]1SC[C@@H]2NC(=O)N[C@@H]21`, for which the pKd in data set [2] was 5.72.
On to `CCn1c(=O)/c(=C2\Sc3ccccc3N2C)s/c1=C\c1cccc[n+]1CCO.[Cl-]`, for which the t1/2 entry in data set [1] is listed as “ND(Insoluble)”. The pEC50 in the data set on MEF was under 4.30; with MDA-MB-231, 4.62; in the data set on MCF7, 5.16.
With `CCn1c(=O)/c(=C2\Sc3ccc(OC)cc3N2C)s/c1=C\c1cccc[n+]1CCCCCCNC(=O)CCCC[C@@H]1SC[C@@H]2NC(=O)N[C@@H]21`, the pKd in data set [2] is 6.05.
Still for that read-out and setting: next, `CCn1c(=O)/c(=C2\Sc3ccccc3N2C)s/c1=C\c1cccc[n+]1CCCCCCNC(=O)CCCC[C@@H]1SC[C@@H]2NC(=O)N[C@@H]21`: 5.70.
`CCn1c(=O)/c(=C2\Sc3ccc(C(F)(F)F)cc3N2C)s/c1=C\c1cccc[n+]1C.[Cl-]`: the t1/2 entry in data set [1] was “ND(Insoluble)”. The values for the pEC50 with MEF, in the data set with MDA-MB-231 and with MCF7 were under 4.30, 4.68 and under 4.52, respectively.
The compound `CCn1c(=O)/c(=C2\Sc3c(Cl)cccc3N2C)s/c1=C\c1cccc[n+]1CCCCCCNC(=O)CCCC[C@@H]1SC[C@@H]2NC(=O)N[C@@H]21` gave a pKd in data set [2] of 5.59.
Consider `CCn1c(=O)/c(=C2\Sc3cccc(F)c3N2C)s/c1=C\c1cccc[n+]1CC.[Cl-]`, for which the t1/2 result in data set [1] is listed as “ND(Insoluble)”. Further, the values for the negative-log EC50 (pEC50) in the data set with MEF, in the data set with MDA-MB-231 and in the data set on MCF7 were under 4.52, 5.42 and 6.00, respectively.
